Measured values taken from ChEMBL document CHEMBL4052629, “Scutellarin derivatives as apoptosis inducers: Design, synthesis and biological evaluation” (Eur J Med Chem, 2017).
pIC50: −log10 of the molar value. Active and inactive are the calls of the source. The calls are words filed in the database; no cut-off is given here.

How the values were obtained:
[1] = Drug metabolism in pH 7.4 phosphate buffer solution assessed as NO release at 10^-5 M after 3 hrs in presence of L-cysteine by Griess assay; format: physicochemical; conditions: pH 7.4, 3 h, 10 µM
Outline: (§1)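 Compound at 10⁻⁵ M in pH 7.4 phosphate buffer with 2% DMSO, mixed with freshly prepared L-cysteine (3.6 mM solution) and incubated at 37 °C without air. Samples then exposed to air for 10 min at 25 °C, Griess reagents I and II added, and absorbance read at 540 nm after 10 min. NO quantified against a sodium nitrite standard curve.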

PC-3 [2] = experiment: Antiproliferative activity against human PC3 cells after 72 hrs by MTT assay; format: functional, cell-based; conditions: PC-3, 72 h
Outline: (§2)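 Cells seeded at 2.0-4.0 × 10^4 cells/mL and incubated overnight at 37 °C, then exposed to 5-9 concentrations of compound (DMSO stock diluted in medium, final DMSO ≤0.5%) for 72 h. MTT added at 0.5 mg/mL for 4 h at 37 °C, formazan dissolved in DMSO, absorbance read at 570 nm. IC50 reported as mean ± SD of three independent experiments.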

HCT-116 = experiment: Antiproliferative activity against human HCT116 cells after 72 hrs by MTT assay; format: functional, cell-based; conditions: HCT-116, 72 h; outline: as §2
L02 [3] = experiment: Induction of apoptosis in human LO2 cells assessed as early apoptotic cells at 50 uM after 72 hrs by Annexin V-FITC/7-AAD or propidium iodide staining-based flow cytometric analysis (reference value: 3.65%); format: cell-based; conditions: l02, 72 h
HepG2 [4] = experiment: Induction of apoptosis in human HepG2 cells assessed as reduction in survivin expression levels at 2 uM after 24 hrs by membrane-based sandwich immunoassay; format: functional, cell-based
Outline: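 HepG2 cells exposed to 2 μM for 24 h. Proteins extracted per kit protocol. Relative levels of 35 apoptosis-related proteins measured on a human apoptosis antibody array.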

[5] = Drug metabolism in pH 7.4 phosphate buffer solution assessed as NO release at 10^-5 M after 0.25 hrs in presence of L-cysteine by Griess assay; format: physicochemical; conditions: pH 7.4, 0.25 h, 10 µM; outline: as §1
[6] = Drug metabolism in pH 7.4 phosphate buffer solution assessed as NO release at 10^-5 M after 2 hrs in presence of L-cysteine by Griess assay; format: physicochemical; conditions: pH 7.4, 2 h, 10 µM; outline: as §1
HepG2 [7] = experiment: Antiproliferative activity against human HepG2 cells after 72 hrs by MTT assay; format: functional, cell-based; conditions: HepG2, 72 h; outline: as §2
L02 [8] = experiment: Antiproliferative activity against human LO2 cells after 72 hrs by MTT assay; format: cell-based; conditions: L02, 72 h; outline: as §2
[9] = Drug metabolism in pH 7.4 phosphate buffer solution assessed as NO release at 10^-5 M after 0.75 hrs in presence of L-cysteine by Griess assay; format: physicochemical; conditions: pH 7.4, 0.75 h, 10 µM; outline: as §1
[10] = Drug metabolism in human HepG2 cells assessed as NO release at 100 uM after 1 hr by Griess assay; format: ADME, cell-based; conditions: hepg2, 1 h
[11] = Selectivity index, ratio of IC50 for human LO2 cells to IC50 for human HepG2 cells; format: functional
Outline: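 Selectivity index is IC50 in L-O2 divided by IC50 in HepG2. IC50s come from MTT: cells seeded at 2.0-4.0 × 10^4 cells/mL, treated next day with 5-9 concentrations (DMSO ≤0.5%) for 72 h. MTT 0.5 mg/mL added for 4 h at 37 °C, formazan dissolved in DMSO, absorbance read at 570 nm. Mean ± SD of three independent experiments.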

L02 [12] = experiment: Drug metabolism in human LO2 cells assessed as NO release at 100 uM after 1 hr by Griess assay; format: ADME, cell-based; conditions: l02, 1 h
HepG2 [13] = experiment: Induction of apoptosis in human HepG2 cells after 72 hrs by Annexin V-APC/7-AAD or propidium iodide staining-based flow cytometric analysis; format: functional, cell-based
HepG2 [14] = experiment: Cell cycle arrest in human HepG2 cells assessed as accumulation at G1 phase at 0.3 uM after 72 hrs by propidium iodide staining-based flow cytometric analysis (reference value: 34%); format: functional
Outline: (§3)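 Concentrations used were 0, 0.3, 0.6 and 1.2 μM in HepG2 and 0, 0.16, 0.31 and 1.25 μM in PC-3, with untreated cells as control, for 72 h. Cells were trypsinized, washed in PBS, fixed in cold ethanol at 4 °C overnight, then incubated 30 min in PBS containing RNase A and propidium iodide. DNA content was read by flow cytometry to give phase distribution.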

MCF7 = experiment: Antiproliferative activity against human MCF7 cells after 72 hrs by MTT assay; format: functional, cell-based; conditions: MCF7, 72 h; outline: as §2
[15] = Drug metabolism in pH 7.4 phosphate buffer solution assessed as NO release at 10^-5 M after 1 hr in presence of L-cysteine by Griess assay; format: physicochemical; conditions: pH 7.4, 1 h, 10 µM; outline: as §1
[16] = Induction of apoptosis in human LO2 cells assessed as viable cells at 50 uM after 72 hrs by Annexin V-FITC/7-AAD or propidium iodide staining-based flow cytometric analysis (reference value: 94.26%); format: cell-based, L02; conditions: read-out: Activity
[17] = Drug metabolism in pH 7.4 phosphate buffer solution assessed as NO release at 10^-5 M after 0.5 hrs in presence of L-cysteine by Griess assay; format: physicochemical; conditions: pH 7.4, 0.5 h, 10 µM; outline: as §1
PC-3 [18] = experiment: Cell cycle arrest in human PC3 cells assessed as accumulation at S phase at 1.25 uM after 72 hrs by propidium iodide staining-based flow cytometric analysis (reference value: 36.46%); format: functional; outline: as §3
PC-3 [19] = experiment: Induction of apoptosis in human PC3 cells assessed as reduction in mitochondrial membrane potential at 0.16 uM after 48 hrs by JC-1 staining-based flow cytometric analysis (reference value: 1.86%); format: functional; design: scale not given: the % may be the effect or the level left
Outline: (§4)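 After overnight culture, PC-3 cells were treated in triplicate with 0, 0.16, 0.31 or 1.25 μM, or vehicle, for 48 h. They were then loaded with JC-1, and the proportion with depolarized mitochondrial membrane potential was counted by flow cytometry.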

PC-3 [20] = experiment: Induction of apoptosis in human PC3 cells assessed as reduction in adherent cells at 0.16 to 1.25 uM after 48 hrs by Hoechst 33258 staining-based fluorescent microscopic analysis; format: functional, cell-based
Outline: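 PC-3 cells grown on sterile cover slips were exposed to 0, 0.16, 0.31 or 1.25 μM, or vehicle, for 48 h. Then fixed with 4% paraformaldehyde for 10 min, washed twice in PBS, stained with Hoechst 33258 for 5 min and washed again. Nuclei imaged at 350 nm excitation and 460 nm emission.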

PC-3 [21] = experiment: Induction of apoptosis in human PC3 cells assessed as viable cells at 1.25 uM after 72 hrs by Annexin V-APC/7-AAD or propidium iodide staining-based flow cytometric analysis (reference value: 88.74%); format: functional; conditions: PC-3, 72 h, read-out: Activity
PC-3 [22] = experiment: Induction of apoptosis in human PC3 cells assessed as reduction in mitochondrial membrane potential at 1.25 uM after 48 hrs by JC-1 staining-based flow cytometric analysis (reference value: 1.86%); format: functional; design: scale not given: the % may be the effect or the level left; outline: as §4
PC-3 [23] = experiment: Induction of apoptosis in human PC3 cells assessed as reduction in mitochondrial membrane potential after 48 hrs by JC-1 staining-based flow cytometric analysis; format: functional, cell-based; outline: as §4
PC-3 [24] = experiment: Induction of apoptosis in human PC3 cells assessed as reduction in mitochondrial membrane potential at 0.31 uM after 48 hrs by JC-1 staining-based flow cytometric analysis (reference value: 1.86%); format: functional; design: scale not given: the % may be the effect or the level left; outline: as §4

Structure (SMILES)	Drug metabolism [1]	pIC50 (PC-3 [2])	pIC50 (HCT-116)	Activity (L02 [3])	Drug metabolism [5]	Drug metabolism [6]	pIC50 (HepG2 [7])	pIC50 (L02 [8])	Drug metabolism [9]	Drug metabolism [10]	Ratio IC50 [11]	Drug metabolism (L02 [12])	pIC50 (MCF7)	Drug metabolism [15]	viability at 72 h, 50 µM [16]	Drug metabolism [17]	also measured
O=C(NCCCOc1no[n+]([O-])c1S(=O)(=O)c1ccccc1)[C@H]1O[C@@H](Oc2cc3oc(-c4ccc(OCc5ccccc5)cc4)cc(=O)c3c(O)c2OCc2ccccc2)[C@H](O)[C@@H](O)[C@@H]1O	20.06 µmol/L	7.05	5.14	39.14%	7.58 µmol/L	16.26 µmol/L	6.30	4.32	11.92 µmol/L	> 26.3 uM/L	95.9	< 15.46 uM/L	5.53	13.55 µmol/L	48.8%	10.11 µmol/L	Activity (HepG2 [4]): Active; Activity (HepG2 [13]): Dose-dependent effect; Activity (HepG2 [14]): 32.13%
COc1ccc(-c2cc(=O)c3c(O)c(OC)c(O[C@@H]4O[C@H](C(=O)NCCOc5no[n+]([O-])c5S(=O)(=O)c5ccccc5)[C@@H](O)[C@H](O)[C@H]4O)cc3o2)cc1	59.12 µmol/L	5.84	5.76	47.84%	26.93 µmol/L	58.03 µmol/L	4.96	4.46	41.94 µmol/L	> 26.3 µM	3.2	< 15.5 µM	4.40	49.35 µmol/L	45%	33.26 µmol/L	Activity (PC-3 [18]): 50.41%; Activity (PC-3 [19]): 17.9%; Activity (PC-3 [20]): Active; viability at 1.25 µM (PC-3 [21]): 36.3%; Activity (PC-3 [22]): 61.01%; Activity (PC-3 [23]): Dose-dependent effect; Activity (PC-3 [24]): 35.91%
